Data on four compounds can be found in ChEMBL document CHEMBL1765016, “Indolylarylsulfones as HIV-1 non-nucleoside reverse transcriptase inhibitors: new cyclic substituents at indole-2-carboxamide” (J Med Chem, 2011).

In data set [1] the test system is Human immunodeficiency virus 1. Description: Antiviral activity against wild type HIV1 3B infected in human CEM cells assessed as inhibition of virus-induced cytopathicity after 4 days by microscopic analysis. To be noted: Human immunodeficiency virus 1, 3B, CCRF-CEM, 96 h. Type of data set: functional, organism-based. In short, it runs like this:
(§1)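 CEM cells (~3 × 10⁵ cells/mL) infected with ~100 CCID₅₀ virus per mL, seeded into wells with compound dilutions. Syncytia (giant cell) formation scored microscopically after 4 days at 37 °C. EC₅₀ is the concentration protecting cells by 50%. Values are means of two experiments in triplicate.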
Background: Protection from cytopathic effect is a common read-out in antiviral testing.

Data set [2] can be described thus: Selectivity index, CC50 for human CEM cells to IC50 for HIV1 3B. Type of data set: functional, CCRF-CEM. In short, it runs like this: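 Ratio of CC₅₀ (Coulter count, mock-infected CEM) to EC₅₀ (CEM, HIV-1 IIIB, microscopic syncytia scoring at day 4).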
Data set [3] deals with Human immunodeficiency virus type 1 reverse transcriptase (Human immunodeficiency virus 1, UniProt Q72547, K103N). As to the kind of experiment: Inhibition of HIV1 reverse transcriptase K103N mutant expressed in Escherichia coli assessed as incorporation of [3H]dTTP into poly(rA)/oligo(dT) by scintillation counting. In short, it runs like this:
(§2)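 The RT was recombinant p66(His)/p51 heterodimer, mutant form, expressed in E. coli. TCA-precipitable radioactivity on GF/C filters was read by scintillation. IC50 is the concentration giving 50% inhibition.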

Data set [4] deals with Human immunodeficiency virus 1. As to the kind of experiment: Antiviral activity against HIV1 clade A/E ID12 infected in PHA-stimulated human PBMC assessed as inhibition of p24 production after 10 to 12 days by ELISA. In kind it is functional, organism-based. As to conditions: Human immunodeficiency virus 1, clade A/E ID12. In short, it runs like this:
(§3)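 PHA-stimulated (2 μg/mL, 3 days, 37 °C) donor PBMC blasts, washed in PBS, seeded 0.5 × 10⁶ cells/well in RPMI 1640 with 10% fetal calf serum and IL-2 (25 units/mL) containing varying compound concentrations; virus added at 250 pg p24/mL final. Supernatant collected days 10-12 and assayed for HIV-1 core antigen.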
For orientation: In an ELISA, binding on a coated surface is turned into a signal by an enzyme label.

Data set [5] addresses Human immunodeficiency virus type 1 reverse transcriptase (Human immunodeficiency virus 1, UniProt Q72547, Y181I). As to the kind of experiment: Inhibition of HIV1 reverse transcriptase Y181I mutant expressed in Escherichia coli assessed as incorporation of [3H]dTTP into poly(rA)/oligo(dT) by scintillation counting. In short, it runs like this:
as §2

Data set [6] addresses Human immunodeficiency virus type 1 reverse transcriptase (Human immunodeficiency virus 1, UniProt Q72547). As to the kind of experiment: Inhibition of HIV1 wild type reverse transcriptase expressed in Escherichia coli assessed as incorporation of [3H]dTTP into poly(rA)/oligo(dT) by scintillation counting. In short, it runs like this:
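Template was poly(rA)/oligo(dT) 10:1 (0.3 μM 3′-OH ends) with 10 μM [³H]dTTP, at 37 °C. TCA-precipitable counts were taken on GF/C filters. IC₅₀ is 50% inhibition of RT activity.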

Data set [7] has as its target Human immunodeficiency virus type 1 reverse transcriptase (Human immunodeficiency virus 1, UniProt Q72547, L100I). Description: Inhibition of HIV1 reverse transcriptase L100I mutant expressed in Escherichia coli assessed as incorporation of [3H]dTTP into poly(rA)/oligo(dT) by scintillation counting. In short, it runs like this:
as §2

Data set [8] has as its system Human immunodeficiency virus 1. As to the kind of experiment: Antiviral activity against HIV1 clade C DJ259 infected in PHA-stimulated human PBMC assessed as inhibition of p24 production after 10 to 12 days by ELISA. To be noted: Human immunodeficiency virus 1, clade C DJ259. Type of data set: functional, organism-based. In short, it runs like this:
as §3

The subject of data set [9] is Human immunodeficiency virus 1. Description: Antiviral activity against HIV1 group O BCF06 infected in PHA-stimulated human PBMC assessed as inhibition p24 production after 10 to 12 days by ELISA. In kind it is functional, organism-based. To be noted: Human immunodeficiency virus 1, group O BCF06. In short, it runs like this: as §3
Data set [10] can be described thus: Cytotoxicity against human CEM cells by coulter counter analysis. Type of data set: cell-based. As to conditions: CEM (CCRF-CEM) cells. In short, it runs like this: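 Mock-infected CEM cultures with compound, cell number counted by Coulter counter as percent of untreated control. CC₅₀ (50% reduction in proliferation) was read from plots against concentration. Values are means of two experiments in triplicate.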

Data set [11] concerns Human immunodeficiency virus 2. As to the kind of experiment: Antiviral activity against HIV2 isolate ROD infected in human CEM cells assessed as inhibition of virus-induced cytopathicity after 4 days by microscopic analysis. As to conditions: Human immunodeficiency virus 2, ISOLATE ROD, CCRF-CEM, 96 h. In kind it is functional, organism-based. In short, it runs like this: as §1

The subject of data set [12] is Human immunodeficiency virus 1. Description: Antiviral activity against HIV1 clade B BaL infected in PHA-stimulated human PBMC assessed as inhibition of p24 production after 10 to 12 days by ELISA. In kind it is functional, organism-based. As to conditions: Human immunodeficiency virus 1, clade B BaL. In short, it runs like this: as §3
Data set [13] concerns Human immunodeficiency virus 1. Description: Antiviral activity against HIV1 clade A UG273 infected in PHA-stimulated human PBMC assessed as inhibition of p24 production after 10 to 12 days by ELISA. In kind it is functional, organism-based. As to conditions: Human immunodeficiency virus 1, clade A UG273. In short, it runs like this:
as §3

Data set [14] deals with Human immunodeficiency virus 1. As to the kind of experiment: Antiviral activity against HIV1 harboring reverse transcriptase L100I mutant infected in human MT-4 cells assessed as inhibition of virus-induced cytopathicity after 4 days by MTT assay. As to conditions: Human immunodeficiency virus 1, MT4, 96 h. Type of data set: functional, organism-based. In short, it runs like this: (§4)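 MT-4 cells at 1 × 10⁵ cells/mL were infected with RT-mutant HIV-1 at a multiplicity of infection of 0.02. They were plated at once with serial compound dilutions (DMSO stocks of 50 mM or higher). […] Virus stocks had been titrated in MT-4 cells as CCID50.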

The test system of data set [15] is Human immunodeficiency virus 1. As to the kind of experiment: Antiviral activity against HIV1 harboring reverse transcriptase Y188L mutant infected in human MT-4 cells assessed as inhibition of virus-induced cytopathicity after 4 days by MTT assay. In kind it is functional, organism-based. As to conditions: Human immunodeficiency virus 1, MT4, 96 h. In short, it runs like this: as §4

The test system of data set [16] is Human immunodeficiency virus 1. As to the kind of experiment: Antiviral activity against wild type HIV1 3B infected in human MT-4 cells assessed as inhibition of virus-induced cytopathicity after 4 days by MTT assay. As to conditions: Human immunodeficiency virus 1, 3B, MT4, 96 h. In kind it is functional, organism-based. In short, it runs like this: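 MT-4 cells at 1 × 10⁵ cells/mL, infected at MOI 0.02 (virus titrated as CCID₅₀ in MT-4), dispensed immediately onto serial compound concentrations (DMSO stocks ≥50 mM). Viable cells counted by MTT after 4 days at 37 °C. EC₅₀ is the concentration giving 50% protection of cell viability. Values are means of at least three experiments.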

For data set [17], the system named is Human immunodeficiency virus 1. Description: Antiviral activity against […] harboring reverse transcriptase K103N mutant infected in human MT-4 cells assessed as inhibition of virus-induced cytopathicity after 4 days by MTT assay. As to conditions: Human immunodeficiency virus 1, MT4, 96 h. Type of data set: functional, organism-based. In short, it runs like this:
as §4

In data set [18] the test system is Human immunodeficiency virus 1. Description: Antiviral activity against HIV1 harboring reverse transcriptase E138K mutant infected in human MT-4 cells assessed as inhibition of virus-induced cytopathicity after 4 days by MTT assay. In kind it is functional, organism-based. As to conditions: Human immunodeficiency virus 1, MT4, 96 h. In short, it runs like this:
as §4

For data set [19], the system named is Human immunodeficiency virus 1. As to the kind of experiment: Antiviral activity against HIV1 harboring reverse transcriptase Y181C mutant infected in human MT-4 cells assessed as inhibition of virus-induced cytopathicity after 4 days by MTT assay. To be noted: Human immunodeficiency virus 1, MT4, 96 h. Type of data set: functional, organism-based. In short, it runs like this:
as §4

In data set [20] the test system is Human immunodeficiency virus type 1 reverse transcriptase (Human immunodeficiency virus 1), Q72547 [K103N]. As to the kind of experiment: Ratio of compound IC50 to efavirenz IC50 for HIV1 reverse transcriptase K103N mutant.

Broadly, the EC50 is the midpoint of the concentration-response curve. A word on the IC50: it is the concentration needed to halve the response being measured. In general, CC50 refers to the concentration giving 50% cytotoxicity. A higher CC50 goes with better tolerance by the cells. Turning to `Cc1cc(C)cc(S(=O)(=O)c2c(C(=O)NCN3CCCC3)[nH]c3ccc(Cl)cc23)c1`, the EC50 in data set [1] was 3.3 nM; in data set [4], 0.3 nM; in [8], 0.1 nM; in data set [9], 0.2 nM; in data set [11], greater than 2000 nM; in [12] it was 0.1 nM. For the same compound, in [13], the EC50 is 0.1 nM. For the same compound, in [2], the “Selectivity Index” value was 3333. Moreover, the IC50 was 96 nM in data set [3], 442 nM in [5], 12 nM in [6] and 26 nM in data set [7]. The compound also displayed a CC50 in data set [10] of 11000 nM.
`Cc1cc(C)cc(S(=O)(=O)c2c(C(=O)NCN3CCOCC3)[nH]c3ccc(Cl)cc23)c1`: the EC50 stood at 8 nM in data set [14]; 1.9 nM in data set [1]; 0.3 nM in data set [4]; 440 nM in data set [15]; 3.2 nM in data set [16]; 0.5 nM in data set [8]. The half-maximal effective concentration (EC50) in data set [9] is 0.9 nM; in [17], 11 nM; in data set [18] it was 14 nM; in data set [11], greater than 2000 nM; in [12], 0.1 nM; in data set [13], 0.1 nM. The EC50 in [19] came out at 23 nM. Also, the “Selectivity Index” value in data set [2] is listed as 5789. Further, the IC50 in data set [3] turned out to be 512 nM; in data set [5], 5480 nM; in [6], 54 nM; in data set [7], 117 nM. Further, in data set [10], the CC50 was 11000 nM.
Take `Cc1cc(C)cc(S(=O)(=O)c2c(C(=O)NCCn3cccc3)[nH]c3ccc(Cl)cc23)c1`: the EC50 in data set [14] was 11 nM; in data set [1] it was 6.5 nM; in data set [4], 2.9 nM; in data set [15], greater than 1000 nM; in [16] it was 15 nM; in [8], 3.5 nM. Moreover, the 50% effective concentration (EC50) in [9] was 3.2 nM; in data set [17], 15 nM; in data set [18], 18 nM; in data set [11], greater than 10000 nM; in data set [12] it was 2.3 nM; in data set [13] it was 2.1 nM. Moreover, the EC50 in data set [19] worked out at 67 nM. Further, the “Selectivity Index” value in [2] is 8308. Besides, the half-inhibitory concentration (IC50) in [3] is 85 nM; in data set [5], greater than 40000 nM; in data set [6], 14 nM; in data set [7] it was 34 nM. In [10], this compound returned a half-maximal cytotoxic concentration (CC50) of 54000 nM.
`Cc1cc(C)cc(S(=O)(=O)c2c(C(=O)NCN3CCCCC3)[nH]c3ccc(Cl)cc23)c1`: the EC50 in data set [1] was 1.3 nM; in data set [11] it was greater than 2000 nM. Moreover, in data set [2], the “Selectivity Index” value amounted to 7615. Also, the IC50 in data set [3] stood at 120 nM; in [5], 581 nM; in [6], 8 nM; in data set [7] it was 37 nM. Also, in data set [20], the Ratio IC50 was greater than 160. In addition, in data set [10], the CC50 came out at 9900 nM.
